Experimental data taken from ChEMBL document CHEMBL4392864, “Diketopiperazine-Type Alkaloids from a Deep-Sea-Derived Aspergillus puniceus Fungus and Their Effects on Liver X Receptor α” (J Nat Prod, 2019).
Active and inactive are the calls of the source. The calls are words filed in the database; no cut-off is given here.

What was measured:
Pyricularia oryzae = test: Antifungal activity against Pyricularia oryzae HNM 1003 assessed as growth inhibition at 0.6 mM measured after 48 hrs by microbroth dilution method; format: functional; conditions: HNM 1003, 48 h, read-out: GI
[1] = target: T1, Oxysterols receptor LXR-alpha (Homo sapiens, UniProt Q13133); test: Transactivation of recombinant GAL4-fused human LXRalpha LBD (163 to 447 residues) expressed in human L02 cells measured after 24 hrs by luciferase reporter gene assay; format: cell-based
T1 sequence (Q13133 whole entry): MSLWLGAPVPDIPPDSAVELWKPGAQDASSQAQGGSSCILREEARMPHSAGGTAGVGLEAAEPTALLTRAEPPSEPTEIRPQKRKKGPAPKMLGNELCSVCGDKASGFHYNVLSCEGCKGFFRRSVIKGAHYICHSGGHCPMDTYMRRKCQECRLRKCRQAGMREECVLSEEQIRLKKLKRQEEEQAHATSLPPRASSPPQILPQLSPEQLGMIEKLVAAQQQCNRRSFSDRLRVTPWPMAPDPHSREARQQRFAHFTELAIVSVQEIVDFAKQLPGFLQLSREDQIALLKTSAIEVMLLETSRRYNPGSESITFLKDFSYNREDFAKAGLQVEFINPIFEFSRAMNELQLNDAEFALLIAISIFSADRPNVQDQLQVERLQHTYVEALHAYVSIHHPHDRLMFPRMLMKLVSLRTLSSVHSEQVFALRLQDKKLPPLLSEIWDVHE

[2] = target: T2, Tyrosine-protein phosphatase non-receptor type 2 (Homo sapiens) (UniProt P17706); test: Inhibition of recombinant human TCPTP expressed in Escherichia coli […] preincubated for 15 mins followed by substrate addition and measured after 60 mins
T2 sequence (whole entry): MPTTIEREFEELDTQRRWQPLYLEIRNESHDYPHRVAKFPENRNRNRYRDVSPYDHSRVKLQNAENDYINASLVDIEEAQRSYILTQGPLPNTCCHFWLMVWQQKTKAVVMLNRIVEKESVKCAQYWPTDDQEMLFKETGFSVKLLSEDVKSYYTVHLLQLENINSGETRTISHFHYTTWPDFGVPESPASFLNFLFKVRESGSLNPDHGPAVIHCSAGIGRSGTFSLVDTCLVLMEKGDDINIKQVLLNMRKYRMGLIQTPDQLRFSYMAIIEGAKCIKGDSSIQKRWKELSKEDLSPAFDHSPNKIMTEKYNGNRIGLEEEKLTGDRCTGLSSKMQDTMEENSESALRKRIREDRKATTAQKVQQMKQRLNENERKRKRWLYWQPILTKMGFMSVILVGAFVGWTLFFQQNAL
Procedure, shortened: (§1)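 Recombinant human phosphatases were expressed in E. coli and purified. Enzyme and compound were preincubated for 15 min at room temperature in pH 6.5 buffer (50 mM HEPES, 100 mM NaCl, 1 mM EDTA, 1 mM DTT). Buffer containing 50 mM pNPP was then added and the mix incubated for 60 min at 37 °C. Product p-nitrophenol was read at 405 nm. Assays were run in triplicate and IC50 derived.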

[3] = target: Tyrosine-protein phosphatase non-receptor type 6 (Homo sapiens, UniProt P29350); test: Inhibition of recombinant human SHP1 expressed in Escherichia coli […] preincubated for 15 mins followed by substrate addition and measured after 60 mins; procedure, shortened: as §1
[4] = target: T3, Tyrosine-protein phosphatase non-receptor type 9 (Homo sapiens) (UniProt P43378); test: Inhibition of recombinant human MEG2 expressed in Escherichia coli […] preincubated for 15 mins followed by substrate addition and measured after 60 mins; procedure, shortened: as §1
T3 sequence (whole entry): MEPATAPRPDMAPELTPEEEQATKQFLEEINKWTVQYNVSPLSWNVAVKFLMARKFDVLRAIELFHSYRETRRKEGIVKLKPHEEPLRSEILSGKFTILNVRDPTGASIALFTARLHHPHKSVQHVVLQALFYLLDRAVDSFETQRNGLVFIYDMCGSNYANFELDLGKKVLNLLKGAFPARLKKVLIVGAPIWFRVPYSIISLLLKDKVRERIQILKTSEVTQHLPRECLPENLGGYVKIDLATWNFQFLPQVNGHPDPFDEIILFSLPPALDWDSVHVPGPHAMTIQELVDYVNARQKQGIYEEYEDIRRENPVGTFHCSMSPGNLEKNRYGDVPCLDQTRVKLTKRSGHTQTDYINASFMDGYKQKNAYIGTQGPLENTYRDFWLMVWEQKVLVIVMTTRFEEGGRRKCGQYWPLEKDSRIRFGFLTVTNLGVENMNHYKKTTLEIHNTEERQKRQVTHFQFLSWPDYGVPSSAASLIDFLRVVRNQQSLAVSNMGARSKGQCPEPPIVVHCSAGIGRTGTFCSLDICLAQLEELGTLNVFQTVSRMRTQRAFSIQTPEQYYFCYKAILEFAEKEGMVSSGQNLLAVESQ

Curvularia australiensis = test: Antifungal activity against Curvularia australiensis BY01 assessed as growth inhibition at 0.6 mM measured after 48 hrs by microbroth dilution method; format: functional; conditions: BY01, 48 h, read-out: GI
Procedure, shortened: (§2)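 Fungi were grown on PDA plates for 6−8 days at 30 °C, then the mycelia were moved into PD medium and filtered through cotton to give a spore suspension. Each well held PD medium, sample from a 10 mg/mL DMSO stock at about 0.6 mM, and spores (1 × 10^6 CFU). DMSO served as the negative control. OD600 was read at 0 and 48 h at 28 °C and percent growth inhibition calculated.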

Fusarium oxysporum = test: Antifungal activity against Fusarium oxysporum HNM 1003 assessed as growth inhibition at 0.6 mM measured after 48 hrs by microbroth dilution method; format: functional; conditions: HNM 1003, 48 h, read-out: GI; procedure, shortened: as §2
[5] = target: T4, Tyrosine-protein phosphatase non-receptor type 11 (Homo sapiens) (UniProt Q06124); test: Inhibition of recombinant human SHP2 expressed in Escherichia coli […] preincubated for 15 mins followed by substrate addition and measured after 60 mins; procedure, shortened: as §1
T4 sequence (whole entry): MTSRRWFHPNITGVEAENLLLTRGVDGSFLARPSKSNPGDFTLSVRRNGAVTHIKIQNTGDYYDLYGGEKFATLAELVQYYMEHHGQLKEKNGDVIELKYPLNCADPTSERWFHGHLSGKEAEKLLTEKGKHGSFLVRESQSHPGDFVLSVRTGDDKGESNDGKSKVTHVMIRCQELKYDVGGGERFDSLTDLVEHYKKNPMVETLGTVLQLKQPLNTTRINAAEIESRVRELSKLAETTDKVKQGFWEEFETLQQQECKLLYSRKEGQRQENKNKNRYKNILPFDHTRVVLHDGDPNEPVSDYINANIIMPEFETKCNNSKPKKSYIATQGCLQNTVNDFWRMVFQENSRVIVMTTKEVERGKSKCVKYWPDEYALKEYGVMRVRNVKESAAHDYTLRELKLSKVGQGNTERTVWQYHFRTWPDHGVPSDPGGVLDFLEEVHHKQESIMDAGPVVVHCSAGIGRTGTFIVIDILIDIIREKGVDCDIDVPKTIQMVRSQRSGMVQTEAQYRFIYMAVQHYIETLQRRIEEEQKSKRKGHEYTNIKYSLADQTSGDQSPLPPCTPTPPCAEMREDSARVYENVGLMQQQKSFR

[6] = test system: Colletotrichum gloeosporioides; test: Antifungal activity against Colletotrichum gloeosporioides HNM 1003 assessed as growth inhibition at 0.6 mM measured after 48 hrs by microbroth dilution method; format: functional; conditions: HNM 1003, 48 h, read-out: GI; procedure, shortened: as §2
[7] = target: L-lactate dehydrogenase A chain (Homo sapiens) (UniProt P00338); test: Inhibition of recombinant human LDHA expressed in Escherichia coli […] preincubated for 15 mins followed by substrate addition and measured after 60 mins
[8] = target: T5, Tyrosine-protein phosphatase non-receptor type 1 (Homo sapiens) (UniProt P18031); test: Inhibition of recombinant human PTP1B expressed in Escherichia coli […] preincubated for 15 mins followed by substrate addition and measured after 60 mins; procedure, shortened: as §1
T5 sequence (whole entry): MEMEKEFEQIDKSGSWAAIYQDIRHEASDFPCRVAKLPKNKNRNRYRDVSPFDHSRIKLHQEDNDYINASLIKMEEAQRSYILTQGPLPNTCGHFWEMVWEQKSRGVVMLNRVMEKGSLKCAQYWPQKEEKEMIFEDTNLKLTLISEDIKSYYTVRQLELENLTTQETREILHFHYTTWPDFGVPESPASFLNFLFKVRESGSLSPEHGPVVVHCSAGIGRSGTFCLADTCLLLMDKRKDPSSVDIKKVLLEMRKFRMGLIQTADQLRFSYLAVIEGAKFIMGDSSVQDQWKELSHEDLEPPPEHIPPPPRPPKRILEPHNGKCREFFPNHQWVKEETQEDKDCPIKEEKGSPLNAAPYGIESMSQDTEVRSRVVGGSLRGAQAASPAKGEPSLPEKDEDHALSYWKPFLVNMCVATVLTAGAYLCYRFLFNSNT

[9] = target: Indoleamine 2,3-dioxygenase 1 (Homo sapiens, UniProt P14902); test: Inhibition of recombinant human IDO1 expressed in Escherichia coli […] preincubated for 15 mins followed by substrate addition and measured after 60 mins
Sequence of Indoleamine 2,3-dioxygenase 1 (P14902 whole entry, looked up): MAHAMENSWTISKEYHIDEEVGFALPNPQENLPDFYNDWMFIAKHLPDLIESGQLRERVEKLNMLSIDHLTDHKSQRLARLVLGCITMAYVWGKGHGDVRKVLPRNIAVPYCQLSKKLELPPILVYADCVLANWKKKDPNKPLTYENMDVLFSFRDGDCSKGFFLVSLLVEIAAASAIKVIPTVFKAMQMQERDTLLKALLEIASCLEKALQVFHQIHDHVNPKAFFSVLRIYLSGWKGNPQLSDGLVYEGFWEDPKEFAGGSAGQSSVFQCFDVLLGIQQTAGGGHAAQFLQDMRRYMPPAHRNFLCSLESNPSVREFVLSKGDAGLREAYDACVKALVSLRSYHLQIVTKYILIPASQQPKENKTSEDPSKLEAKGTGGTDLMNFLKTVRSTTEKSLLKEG

Sequence of Tyrosine-protein phosphatase non-receptor type 6 (P29350 whole entry): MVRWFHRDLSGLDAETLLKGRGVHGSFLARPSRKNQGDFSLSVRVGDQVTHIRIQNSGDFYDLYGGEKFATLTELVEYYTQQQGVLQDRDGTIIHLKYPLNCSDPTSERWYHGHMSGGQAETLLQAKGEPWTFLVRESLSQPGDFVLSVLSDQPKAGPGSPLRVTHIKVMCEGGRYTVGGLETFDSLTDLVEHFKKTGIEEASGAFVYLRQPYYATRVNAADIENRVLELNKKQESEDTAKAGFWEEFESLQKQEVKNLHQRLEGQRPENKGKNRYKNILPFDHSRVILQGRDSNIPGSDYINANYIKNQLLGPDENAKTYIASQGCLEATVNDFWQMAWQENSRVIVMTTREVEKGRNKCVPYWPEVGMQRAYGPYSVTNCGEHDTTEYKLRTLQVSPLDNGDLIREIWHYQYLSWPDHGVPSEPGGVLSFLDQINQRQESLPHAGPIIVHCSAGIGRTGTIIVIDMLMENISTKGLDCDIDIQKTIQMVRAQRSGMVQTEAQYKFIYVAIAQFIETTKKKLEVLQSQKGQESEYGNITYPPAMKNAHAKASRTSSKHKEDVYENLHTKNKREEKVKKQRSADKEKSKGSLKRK

| SMILES | inhibition of growth at 600 µM (Pyricularia oryzae) [%] | EC50 [1] [µM] | inhibition [2] | inhibition [3] | inhibition [4] | inhibition of growth at 600 µM (Curvularia australiensis) [%] | inhibition of growth at 600 µM (Fusarium oxysporum) [%] | inhibition [5] | inhibition of growth at 600 µM [6] [%] | inhibition [7] | inhibition [8] | inhibition [9] |
| --- | --- | --- | --- | --- | --- | --- | --- | --- | --- | --- | --- | --- |
| C[C@@H]1C(=O)N[C@@](O)(Cc2ccccc2)c2nc3c(c(=O)n21)C=CC=CO3 | < 50 | 16 | inactive | inactive | inactive | < 50 | < 50 | inactive | < 50 | inactive | inactive | inactive |
| CO[C@]1(Cc2ccccc2)NC(=O)[C@@H](C)n2c1nc1c(O)cccc1c2=O | < 50 | 5.1 | inactive | inactive | inactive | < 50 | < 50 | inactive | < 50 | inactive | inactive | inactive |
| CO[C@@]1(Cc2ccccc2)NC(=O)[C@@H](C)n2c1nc1c(c2=O)C=CC=CO1 | < 50 | 15 | inactive | inactive | inactive | < 50 | < 50 | inactive | < 50 | inactive | inactive | inactive |
| CO[C@]1(Cc2ccccc2)NC(=O)[C@@H](C)n2c1nc1c(c2=O)C=CC=CO1 | < 50 | 15 | inactive | inactive | inactive | < 50 | < 50 | inactive | < 50 | inactive | inactive | inactive |
